Screening results from PubChem.
T cell HTS = modulates CD8 T cell binding to vesicles; 2C CD8+ T cell-vesicle binding, flow cytometry; hits give low values; hit rate 0.068% among 330,000; response (vesicle binding), % at 7 µM;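 active means response, share of CD8 T cells binding vesicles, and their 90th percentile fluorescence all below set limits, cut at about 80% in these data, passing the limit was not always enough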;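 further: values below 100% mean blocked vesicle binding to the CD8+ T cells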
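Material: 2C TCR transgenic mouse naive CD8+ T cells, MACS-purified. Also added: QL9-charged Drosophila Ld/ICAM-1/B7-1 vesicles. Timing: binding 1.5 h at 37 °C. Measured by: high-throughput flow cytometry with anti-B7-1 and anti-CD8 staining. Read-out: percent CD8+ FL2 mean versus row control. Controls: Unloaded micro-vesicles (low), QL9 vesicles with 0.7% DMSO (high).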
CASP6 VEID inh = blocks human caspase-6 cleavage activity; hit rate 0.53% among 350,000; purified caspase-6, Z-VEID-R110 cleavage fluorescence; inhibition, % at 12.5 µM;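 active means mean inhibition across replicates at least about 35%, with every replicate also reaching that limit, limit read from the data; inconclusive means only one of the two criteria met; inactive means neither criterion met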
Target sequence (P55212 24-179 limits assumed): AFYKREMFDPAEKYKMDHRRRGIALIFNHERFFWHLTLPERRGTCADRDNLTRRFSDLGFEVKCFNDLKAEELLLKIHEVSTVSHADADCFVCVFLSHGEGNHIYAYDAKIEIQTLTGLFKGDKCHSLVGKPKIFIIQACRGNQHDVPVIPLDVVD
Target sequence (P55212 194-293 limits assumed): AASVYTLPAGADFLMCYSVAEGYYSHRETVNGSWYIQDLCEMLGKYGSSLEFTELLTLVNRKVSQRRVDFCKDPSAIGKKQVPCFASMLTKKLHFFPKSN
Myeloid diff 2 = compounds promoting myeloid differentiation; ER-HoxA9 myeloid progenitors, lysozyme-GFP differentiation, flow cytometry; calls only at 10 µM; hit rate 1% among 360,000;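 active means normalized GFP-positive differentiation at or above the plate's own cutoff, the solvent-only control mean plus 3 SD; inconclusive means no clear call, values can overlap the other calls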;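 further: cells exposed to compound for four days before flow analysis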
Vif imaging = blocks HIV Vif function; HEK293T cells, Vif self-association by quenched fluorescence, imaging, 24 h; inhibition, % at 7.49 µM; hit rate 0.35% among 340,000; in the data active means inhibition above about 50%, passing the limit was not always enough; inconclusive means no clear call, values can overlap the other calls; inactive means below about 31%
Myeloid diff CP1 = promotes myeloid progenitor differentiation | calls only | hit rate 2% among 2,300 | shares compounds with Myeloid diff 2 | AID 651706 | ER-HoxA9 myeloid progenitors, GFP/Mac1 double-positive flow;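 active means share of green or green-and-red cells above 9 and 9% in run 1 or 4 and 3% in run 2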
GFP autofluor = flagged as fluorescent in myeloid differentiation counter-screen; shares compounds with Myeloid diff 2; ER-HoxA9 myeloid progenitors, no estrogen, GFP autofluorescence flow cytometry; vehicle wells 0%, positive control 100%; fluorescence response, % (no concentration beside the values); hit rate 7.4% among 2,300;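 active means over 5% cells positive for green fluorescent reporter, or over 2% positive for both it and APC stain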
Large screens that a line does not name were inactive (follow-up assays come after a bar, where shown). Shown are actives, neighbours in structure and some others; about 1.4% of the full set was active somewhere.

CC(C)CC(=O)NC(NC(=S)Nc1ccccc1)C(Cl)(Cl)Cl (centres undefined)	none | Myeloid diff CP1 inactive | GFP autofluor inactive
CC(C)C(=O)Nc1ccc2c(c1)C(=O)N(C)[C@H]1CC[C@H](CC(=O)NCC3CC3)O[C@H]1CO2	none (no result: T cell HTS, Myeloid diff 2, Vif imaging)
O=c1[nH]c(/C=C2\C=Nc3ccccc32)c(O)n1Cc1ccccc1F	none | Myeloid diff CP1 inactive | GFP autofluor inactive
Clc1ccc(C=Cc2ccccn2)cc1	none (no result: T cell HTS)
C[C@H](CO)N1C[C@H](C)[C@@H](CN(C)C(=O)CC2CC2)Oc2cc(C#CC3CC3)ccc2S1(=O)=O	none (no result: T cell HTS, Myeloid diff 2, Vif imaging)
Cc1cc(C(=O)NC2CCCc3c2cnn3-c2cccc(C)c2C)no1 (centres undefined)	Myeloid diff 2 active | Myeloid diff CP1 inactive | GFP autofluor inactive
O=C(Nc1cc(Br)ccc1O)c1cc(-c2ccco2)on1	none | Myeloid diff CP1 inactive | GFP autofluor inactive
CC(C)(C)C(=O)Nc1nnc(SCC(=O)Nc2nccs2)s1	none
COc1ccc(-c2csc(C(NC(C)=O)c3cccc(F)c3)n2)cn1 (centres undefined)	Myeloid diff 2 active (no result: T cell HTS) | Myeloid diff CP1 inactive | GFP autofluor inactive
COc1cccc(CN2[C@@H](CO)[C@@H](c3ccccc3)C23CN(C(=O)C2CCCC2)C3)c1	none (no result: T cell HTS, Myeloid diff 2, Vif imaging)
C[C@H]1CCCCO[C@@H](CN(C)Cc2ccncc2)[C@@H](C)CN([C@@H](C)CO)C(=O)c2cc(NC(=O)Nc3ccc(C(F)(F)F)cc3)ccc2O1	none (no result: T cell HTS, Myeloid diff 2, Vif imaging)
CCCCn1c(SCC(=O)N2CCC(C)CC2)nc2cc(S(N)(=O)=O)ccc21	Myeloid diff 2 active | Myeloid diff CP1 inactive | GFP autofluor inactive
O=C(Nc1cccc(C(=O)N2CCCCC2)c1)C1CCCC1	none (no result: T cell HTS, Vif imaging)
CC(C)C1C(=O)N(Cc2cn(CCC3OCCCO3)nn2)CCS(=O)(=O)N1Cc1ccc(-c2cccc(CO)c2)cc1 (centres undefined)	none (no result: T cell HTS) | Myeloid diff CP1 inactive | GFP autofluor inactive
CCOC(=O)Nc1nc(C)c(C(=O)c2ccc(Cl)cc2)s1	none (no result: CASP6 VEID inh) | Myeloid diff CP1 inactive | GFP autofluor inactive
c1cnc(N2CCN(c3nc4ccccc4n4cnnc34)CC2)nc1	none (no result: CASP6 VEID inh) | Myeloid diff CP1 inactive | GFP autofluor inactive
OC1NC(=S)N(c2ccccc2)C1O (centres undefined)	none
Cc1ccccc1S(=O)(=O)NCC[C@@H]1CC[C@H](NS(=O)(=O)c2ccccc2C)[C@@H](CO)O1	none (no result: T cell HTS, Myeloid diff 2, Vif imaging)
Cc1cccc(NC(=S)NC(NC(=O)OCc2ccccc2)C(Cl)(Cl)Cl)c1 (centres undefined)	none (no result: CASP6 VEID inh) | Myeloid diff CP1 inactive | GFP autofluor inactive
CCC(=O)N1C[C@H]2[C@@H](c3ccccc31)[C@H](CO)N2Cc1ccccc1Cl	none (no result: T cell HTS, Myeloid diff 2, Vif imaging)
Cc1cc(C)cc(C(=O)/C=C2\NC(=O)CS2)c1	none (no result: CASP6 VEID inh) | Myeloid diff CP1 inactive | GFP autofluor inactive
CCCC(=O)Nc1ccc2c(c1)C(=O)N(C)C[C@H](OC)[C@@H](C)CN(Cc1cncnc1)[C@@H](C)CO2	none (no result: T cell HTS, Myeloid diff 2, Vif imaging)
CN(C)c1ccc(CNCc2cccnc2)cc1	none | Myeloid diff CP1 inactive | GFP autofluor inactive
CCNC(=O)C[C@H]1CC[C@@H]2[C@H](COC[C@@H](O)CN2C(=O)Nc2ccc(Cl)c(Cl)c2)O1	none (no result: T cell HTS, Myeloid diff 2, Vif imaging)
CC(=O)Nc1ccc2c(c1)C(=O)N(C)[C@H]1CC[C@@H](CC(=O)NCc3ccccc3Cl)O[C@H]1CO2	none (no result: T cell HTS, Myeloid diff 2, Vif imaging)
NS(=O)(=O)c1ccc(NC(=S)NCc2ccccc2)cc1	none (no result: CASP6 VEID inh)
O=C(C1CC1)N1CC(=O)N2[C@H](C1)[C@@H](c1ccc(-c3ccccc3F)cc1)[C@@H]2CO	none (no result: T cell HTS, Myeloid diff 2, Vif imaging)
C[C@H]1CN([C@@H](C)CO)C(=O)CCCn2nncc2CO[C@H]1CN(C)S(=O)(=O)c1ccc2c(c1)OCCCO2	none (no result: T cell HTS) | Myeloid diff CP1 inactive | GFP autofluor inactive
CN(C)c1ccc(NC(=O)CN2CCC(O)(c3ccccc3)CC2)cc1	none | Myeloid diff CP1 inactive | GFP autofluor inactive
CN(C)CCCNC(=O)C[C@H]1CC[C@@H]2[C@H](COC[C@H](O)CN2CC2CCCC2)O1	none (no result: T cell HTS, Myeloid diff 2, Vif imaging)
OC(CNc1ccccc1)COc1ccc(OCC(O)CNc2ccccc2)cc1 (centres undefined)	Myeloid diff 2 active (no result: CASP6 VEID inh) | Myeloid diff CP1 inactive | GFP autofluor inactive
Cc1cnc(NC(=O)CSc2ccccc2)s1	Myeloid diff 2 active (no result: Vif imaging) | Myeloid diff CP1 inactive | GFP autofluor inactive
CO[C@H]1CN(C)C(=O)c2cc(NC(C)=O)ccc2OC[C@@H](C)N(Cc2cc(F)ccc2F)C[C@H]1C	none (no result: T cell HTS, Myeloid diff 2, Vif imaging)
C[n+]1c(/C=C/c2ccc(O)cc2)ccc2ccccc21	none
O=C(/C=C/c1cccc(F)c1)Nc1cc(S(=O)(=O)N2CCOCC2)ccc1Cl	none | Myeloid diff CP1 inactive | GFP autofluor inactive
CN1C(=O)c2cc(NC(=O)c3ccc(F)cc3)ccc2OC[C@@H]2O[C@H](CC(=O)NC3CCC3)CC[C@H]21	none (no result: T cell HTS, Myeloid diff 2, Vif imaging)
CCOC(=O)CN1C(=O)C(=O)N(Cc2ccccc2)C1=O	none (no result: Myeloid diff 2, Vif imaging)
CC(=O)O[C@]1(C(C)=O)CC[C@H]2[C@@H]3C=C(Cl)C4=CC(=O)CC[C@]4(C)[C@H]3CC[C@@]21C	none | Myeloid diff CP1 inactive | GFP autofluor inactive
O=C1C=C(c2ccc(-c3ccccc3)cc2)C[C@@H](c2ccc(Cl)cc2)C1	none | Myeloid diff CP1 inactive | GFP autofluor inactive
CCOc1ccc(N(CC(=O)Nc2ccc(F)c(F)c2)S(=O)(=O)c2c(C)noc2C)cc1	none
Cc1sc2ncnc(NCCc3ccc(S(N)(=O)=O)cc3)c2c1C	Vif imaging inconclusive | Myeloid diff CP1 inactive | GFP autofluor inactive
O=C(O)C1CCCCC1C(=O)Nc1cccc(C(=O)N2CCCCC2)c1 (centres undefined)	Myeloid diff 2 active | Myeloid diff CP1 inactive | GFP autofluor inactive
CCCC#Cc1ccc2c(c1)[C@H]1[C@H](CCN1S(=O)(=O)c1cn(C)cn1)[C@H](CO)N2	none (no result: T cell HTS, Myeloid diff 2, Vif imaging)
CCCN(CC(=O)Nc1ccccc1OC)C(=O)CN1C(=O)NC2(CCCCC2)C1=O	Myeloid diff 2 active | Myeloid diff CP1 inactive | GFP autofluor inactive
N#CCc1nc2n(n1)Cc1ccccc1-2	none (no result: CASP6 VEID inh) | Myeloid diff CP1 inactive | GFP autofluor inactive
COc1ccc(Cn2c(=O)oc3ccc(C)cc32)cc1OC	Myeloid diff 2 active (no result: CASP6 VEID inh) | Myeloid diff CP1 inactive | GFP autofluor inactive
CCS(=O)(=O)N[C@H]1C=C[C@@H](CC(=O)NCc2ccc(Cl)cc2)O[C@H]1CO	none (no result: T cell HTS, Myeloid diff 2, Vif imaging)
CC(C)C1C(=O)N(Cc2cn(CC3CCCCC3)nn2)CCS(=O)(=O)N1Cc1ccc(-c2ccc(F)cc2)cc1 (centres undefined)	none (no result: T cell HTS) | Myeloid diff CP1 inactive | GFP autofluor inactive
CCOc1ccc(S(=O)(=O)Nc2ccccc2C(=O)N(C)C2CCN(C)CC2)cc1	none | Myeloid diff CP1 inactive | GFP autofluor inactive
C[C@@H]1CN([C@H](C)CO)S(=O)(=O)c2ccc(C#C[C@@H](C)O)cc2O[C@@H]1CN(C)C(=O)C1CC1	none (no result: T cell HTS, Myeloid diff 2, Vif imaging)
C/C=C/c1ccccc1[C@@H]1[C@@H](C#N)N(C(=O)CN2CCOCC2)[C@@H]1CO	none (no result: T cell HTS, Myeloid diff 2, Vif imaging)
CC(CCc1ccco1)NC(=O)Cn1nc(Cc2ccncc2)c2ccccc2c1=O (centres undefined)	none | Myeloid diff CP1 inactive | GFP autofluor inactive
CC(C)C1C(=O)N(Cc2cn(CCC3OCCCO3)nn2)CCS(=O)(=O)N1Cc1ccc(-c2cccc(N(C)C)c2)cc1 (centres undefined)	none (no result: T cell HTS)
C[C@H]1CN([C@@H](C)CO)C(=O)Cc2cc(NS(=O)(=O)c3cn(C)cn3)ccc2O[C@@H]1CN(C)Cc1ccc(C(=O)O)cc1	none (no result: T cell HTS, Myeloid diff 2, Vif imaging)
